Measurements as given in ChEMBL document CHEMBL1146498, “Excisanin H, a novel cytotoxic 14,20-epoxy-ent-kaurene diterpenoid, and three new ent-kaurene diterpenoids from Rabdosia excisa” (J Nat Prod, 2004).
Converted amounts (≈) assume the structure as drawn.

test system: P388; test: Cytotoxicity against mouse P388 cells; format: functional, cell-based
Outline: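 In vitro assay on P388 murine leukemia cells; cytotoxic activity expressed as IC50, reported in μg/mL.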

| Structure (SMILES) | IC50 [µg/mL] |
| --- | --- |
| C=C1C(=O)[C@@]23[C@@H](CC[C@@H]1[C@H]2O)[C@@]12C(=O)O[C@@H]3C[C@@H]1C(C)(C)CC[C@@H]2O | 0.77 (≈ 2.22 µM) |
| C=C1C(=O)[C@@]23[C@H](O)C[C@@H]4[C@@](C)(CO)CC[C@H](O)[C@@]4(C)[C@@H]2CC[C@@H]1[C@H]3O | 0.92 (≈ 2.63 µM) |
| C=C1C(=O)[C@@]23[C@H](O)C[C@@H]4[C@@](C)(COC(C)=O)CC[C@H](O)[C@@]4(C)[C@@H]2CC[C@@H]1[C@H]3O | 0.72 (≈ 1.83 µM) |
| C=C1C(=O)[C@@]23[C@H](O)C[C@@H]4C(C)(C)CC[C@H](O)[C@@]4(C)[C@@H]2CC[C@@H]1[C@H]3O [KAMEBANIN] | 0.69 (≈ 2.06 µM) |
| C=C1C(=O)[C@@]23[C@H](O)C[C@@H]4C(C)(C)CC[C@H](O)[C@@]4(CO)[C@@H]2CC[C@@H]1[C@H]3O [KAMEBAKAURIN] | 0.82 (≈ 2.34 µM) |
| C=C1C(=O)[C@@]23[C@H](O)C[C@@H]4C(C)(C)CC[C@H](O)[C@@]4(C)[C@@H]2C[C@H](OC(C)=O)[C@@H]1[C@H]3O [EXCISANIN B] | 0.63 (≈ 1.61 µM) |
| C=C1C(=O)[C@]23[C@H](O)C[C@@H]4C(C)(C)CC[C@H](O)[C@]45CO[C@]2(O)[C@H]1CC[C@@H]53 [EXCISANIN H] | 0.96 (≈ 2.76 µM) |
| C=C1C(=O)[C@@]23[C@H](O)C[C@@H]4C(C)(C)CCC[C@@]4(CO)[C@@H]2C[C@H](O)[C@@H]1[C@H]3O [EXCISANIN I] | 0.87 (≈ 2.48 µM) |
| C=C1C(=O)[C@@]23[C@H](O)C[C@@H]4[C@@](C)(CO)CCC[C@@]4(C)[C@@H]2C[C@H](O)[C@@H]1[C@H]3O [RABDOKUNMIN C] | 1.06 (≈ 3.02 µM) |
| C=C1C(=O)[C@@]23[C@H](O)C[C@@H]4C(C)(C)CC[C@H](O)[C@@]4(C)[C@@H]2C[C@H](O)[C@@H]1[C@H]3O [EXCISANIN A] | 1.11 (≈ 3.17 µM) |
| C=C1C(=O)[C@@]23[C@H](O)C[C@@H]4C(C)(C)CC[C@H](O)[C@@]4(COC(C)=O)[C@@H]2CC[C@@H]1[C@H]3O [HENRYIN] | 0.58 (≈ 1.48 µM) |
| C=C1C(=O)[C@@]23[C@H](O)C[C@@H]4[C@@](C)(CO)CCC[C@@]4(CO)[C@@H]2CC[C@@H]1[C@H]3O [EXCISANIN J] | 0.92 (≈ 2.63 µM) |
| C=C1C(=O)[C@@]23[C@H](O)C[C@@H]4C(C)(C)CC[C@H](O)[C@@]4(CO)[C@@H]2C[C@H](O)[C@@H]1[C@H]3O [RABDOSERRIN B] | 1.01 (≈ 2.76 µM) |
| C=C1C(=O)[C@]23[C@H](O)[C@H]1CC[C@H]2[C@@]12CO[C@@]3(O)C[C@@H]1C(C)(C)CC[C@@H]2O [MEGATHYRIN A] | 0.77 (≈ 2.21 µM) |
